≈ marks a conversion by molar mass, not a printed value.
Columns and labels:
Type in all cases: functional
Enterococcus faecalis [1] = assay: Antibacterial activity against Enterococcus faecalis 14-2 after 18 to 24 hrs
Method in brief: (§1)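 MIC by standard NCCLS reference procedure (M100-S11); lowest concentration of compound inhibiting visible bacterial growth after incubation at 35 °C for 18–24 h, read as complete inhibition of growth. Ciprofloxacin, levofloxacin and moxifloxacin run alongside as reference agents.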

Enterococcus faecium [2] = assay: Antibacterial activity against Enterococcus faecium 14-1 after 18 to 24 hrs; method in brief: as §1
Enterococcus faecium [3] = assay: Antibacterial activity against Enterococcus faecium 14-2 after 18 to 24 hrs; method in brief: as §1
Enterococcus faecium [4] = assay: Antibacterial activity against Enterococcus faecium 14-5 after 18 to 24 hrs; method in brief: as §1
Enterococcus faecium [5] = assay: Antibacterial activity against Enterococcus faecium 14-6 after 18 to 24 hrs; method in brief: as §1
[6] = test system: Mycobacterium tuberculosis; assay: Antimycobacterial activity against Mycobacterium tuberculosis H37Rv ATCC 27294 by alamar blue assay
Method in brief: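 Microplate Alamar Blue Assay; MIC is the lowest concentration giving ≥90% reduction in fluorescence relative to the mean of replicate bacterium-only controls. MDR strain 6133 is resistant to isoniazid and rifampicin.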

Escherichia coli [7] = assay: Antibacterial activity against Escherichia coli ATCC 25922 after 18 to 24 hrs; method in brief: as §1
Escherichia coli [8] = assay: Antibacterial activity against ESBL-positive Escherichia coli 14-1 after 18 to 24 hrs; method in brief: as §1
Escherichia coli [9] = assay: Antibacterial activity against ESBL-positive Escherichia coli 14-2 after 18 to 24 hrs; method in brief: as §1
Escherichia coli [10] = assay: Antibacterial activity against Escherichia coli 14-1 after 18 to 24 hrs; method in brief: as §1
Escherichia coli [11] = assay: Antibacterial activity against Escherichia coli 14-2 after 18 to 24 hrs; method in brief: as §1
Klebsiella pneumoniae [12] = assay: Antibacterial activity against ESBL-positive Klebsiella pneumoniae 14-17 after 18 to 24 hrs; method in brief: as §1
Klebsiella pneumoniae [13] = assay: Antibacterial activity against ESBL-positive Klebsiella pneumoniae 14-18 after 18 to 24 hrs; method in brief: as §1
Klebsiella pneumoniae [14] = assay: Antibacterial activity against ESBL-positive Klebsiella pneumoniae 14-19 after 18 to 24 hrs; method in brief: as §1
Klebsiella pneumoniae [15] = assay: Antibacterial activity against Klebsiella pneumoniae 14-1 after 18 to 24 hrs; method in brief: as §1
Klebsiella pneumoniae [16] = assay: Antibacterial activity against Klebsiella pneumoniae 14-2 after 18 to 24 hrs; method in brief: as §1
Klebsiella pneumoniae [17] = assay: Antibacterial activity against Klebsiella pneumoniae 14-3 after 18 to 24 hrs; method in brief: as §1
Klebsiella pneumoniae [18] = assay: Antibacterial activity against Klebsiella pneumoniae 14-4 after 18 to 24 hrs; method in brief: as §1
Pseudomonas aeruginosa [19] = assay: Antibacterial activity against Pseudomonas aeruginosa ATCC 27853 after 18 to 24 hrs; method in brief: as §1
Pseudomonas aeruginosa [20] = assay: Antibacterial activity against Pseudomonas aeruginosa 14-9 after 18 to 24 hrs; method in brief: as §1
Pseudomonas aeruginosa [21] = assay: Antibacterial activity against Pseudomonas aeruginosa 14-14 after 18 to 24 hrs; method in brief: as §1
Pseudomonas aeruginosa [22] = assay: Antibacterial activity against Pseudomonas aeruginosa 14-15 after 18 to 24 hrs; method in brief: as §1
Pseudomonas aeruginosa [23] = assay: Antibacterial activity against Pseudomonas aeruginosa 14-16 after 18 to 24 hrs; method in brief: as §1
Pseudomonas aeruginosa [24] = assay: Antibacterial activity against Pseudomonas aeruginosa 14-19 after 18 to 24 hrs; method in brief: as §1
Staphylococcus aureus [25] = assay: Antibacterial activity against Staphylococcus aureus CMCC 26003 after 18 to 24 hrs; method in brief: as §1
Staphylococcus aureus [26] = assay: Antibacterial activity against methicillin-sensitive Staphylococcus aureus 14-1 after 18 to 24 hrs; method in brief: as §1
Staphylococcus aureus [27] = assay: Antibacterial activity against methicillin-sensitive Staphylococcus aureus 14-2 after 18 to 24 hrs; method in brief: as §1
Staphylococcus aureus [28] = assay: Antibacterial activity against methicillin-sensitive Staphylococcus aureus 14-3 after 18 to 24 hrs; method in brief: as §1
Staphylococcus aureus [29] = assay: Antibacterial activity against methicillin-sensitive Staphylococcus aureus 14-4 after 18 to 24 hrs; method in brief: as §1
Staphylococcus aureus [30] = assay: Antibacterial activity against methicillin-resistant Staphylococcus aureus 14-4 after 18 to 24 hrs
Staphylococcus aureus [31] = assay: Antibacterial activity against methicillin-resistant Staphylococcus aureus 14-5 after 18 to 24 hrs
[32] = test system: Staphylococcus epidermidis; assay: Antibacterial activity against methicillin-sensitive Staphylococcus epidermidis 14-2 after 18 to 24 hrs; method in brief: as §1
[33] = test system: Staphylococcus epidermidis; assay: Antibacterial activity against methicillin-resistant Staphylococcus epidermidis 14-21 after 18 to 24 hrs
[34] = test system: Staphylococcus epidermidis; assay: Antibacterial activity against methicillin-resistant Staphylococcus epidermidis 14-22 after 18 to 24 hrs
[35] = test system: Staphylococcus epidermidis; assay: Antibacterial activity against methicillin-resistant Staphylococcus epidermidis 14-37 after 18 to 24 hrs
[36] = test system: Staphylococcus epidermidis; assay: Antibacterial activity against methicillin-resistant Staphylococcus epidermidis 14-39 after 18 to 24 hrs
Streptococcus pneumoniae = assay: Antibacterial activity against Streptococcus pneumoniae ATCC 19615 after 18 to 24 hrs; method in brief: as §1
Enterococcus faecalis [37] = assay: Antibacterial activity against Enterococcus faecalis 14-1 after 18 to 24 hrs; method in brief: as §1

## COc1ccc(CO/N=C2\CN(c3nc4c(cc3F)c(=O)c(C(=O)O)cn4[C@@H]3C[C@@H]3F)CC2CN)cc1 (stereo partly specified)
Enterococcus faecalis [1]
  MIC: < 0.008 µg/mL
Enterococcus faecium [2]
  MIC: 2 µg/mL (≈ 3.89 µM)
Enterococcus faecium [3]
  MIC: 2 µg/mL (≈ 3.89 µM)
Enterococcus faecium [4]
  MIC: 8 µg/mL (≈ 15.6 µM)
Enterococcus faecium [5]
  MIC: 8 µg/mL (≈ 15.6 µM)
[6]
  MIC90: 0.353 µg/mL (≈ 0.687 µM)
Escherichia coli [7]
  MIC: < 0.008 µg/mL
Escherichia coli [8]
  MIC: < 0.008 µg/mL
Escherichia coli [9]
  MIC: 64 µg/mL (≈ 125 µM)
Escherichia coli [10]
  MIC: 32 µg/mL (≈ 62.3 µM)
Escherichia coli [11]
  MIC: 32 µg/mL (≈ 62.3 µM)
Klebsiella pneumoniae [12]
  MIC: 8 µg/mL (≈ 15.6 µM)
Klebsiella pneumoniae [13]
  MIC: 8 µg/mL (≈ 15.6 µM)
Klebsiella pneumoniae [14]
  MIC: 128 µg/mL (≈ 249 µM)
Klebsiella pneumoniae [15]
  MIC: 128 µg/mL (≈ 249 µM)
Klebsiella pneumoniae [16]
  MIC: 128 µg/mL (≈ 249 µM)
Klebsiella pneumoniae [17]
  MIC: 128 µg/mL (≈ 249 µM)
Klebsiella pneumoniae [18]
  MIC: 128 µg/mL (≈ 249 µM)
Pseudomonas aeruginosa [19]
  MIC: 4 µg/mL (≈ 7.79 µM)
Pseudomonas aeruginosa [20]
  MIC: 8 µg/mL (≈ 15.6 µM)
Pseudomonas aeruginosa [21]
  MIC: 8 µg/mL (≈ 15.6 µM)
Pseudomonas aeruginosa [22]
  MIC: 16 µg/mL (≈ 31.2 µM)
Pseudomonas aeruginosa [23]
  MIC: 8 µg/mL (≈ 15.6 µM)
Pseudomonas aeruginosa [24]
  MIC: 16 µg/mL (≈ 31.2 µM)
Staphylococcus aureus [25]
  MIC: < 0.008 µg/mL
Staphylococcus aureus [26]
  MIC: 2 µg/mL (≈ 3.89 µM)
Staphylococcus aureus [27]
  MIC: < 0.008 µg/mL
Staphylococcus aureus [28]
  MIC: 0.015 µg/mL (≈ 0.0292 µM)
Staphylococcus aureus [29]
  MIC: 0.03 µg/mL (≈ 0.0584 µM)
Staphylococcus aureus [30]
  MIC: 16 µg/mL (≈ 31.2 µM)
Staphylococcus aureus [31]
  MIC: 8 µg/mL (≈ 15.6 µM)
[32]
  MIC: 32 µg/mL (≈ 62.3 µM)
[33]
  MIC: 4 µg/mL (≈ 7.79 µM)
[34]
  MIC: 4 µg/mL (≈ 7.79 µM)
[35]
  MIC: 16 µg/mL (≈ 31.2 µM)
[36]
  MIC: 8 µg/mL (≈ 15.6 µM)
Streptococcus pneumoniae
  MIC: 0.015 µg/mL (≈ 0.0292 µM)
Enterococcus faecalis [37]
  MIC: 32 µg/mL (≈ 62.3 µM)

## NCC1CN(c2nc3c(cc2F)c(=O)c(C(=O)O)cn3[C@@H]2C[C@@H]2F)C/C1=N\OCc1ccc(Br)cc1 (stereo partly specified)
Enterococcus faecalis [1]
  MIC: 0.125 µg/mL (≈ 0.222 µM)
Enterococcus faecium [2]
  MIC: 2 µg/mL (≈ 3.56 µM)
Enterococcus faecium [3]
  MIC: 2 µg/mL (≈ 3.56 µM)
Enterococcus faecium [4]
  MIC: 8 µg/mL (≈ 14.2 µM)
Enterococcus faecium [5]
  MIC: 16 µg/mL (≈ 28.5 µM)
[6]
  MIC90: 0.375 µg/mL (≈ 0.667 µM)
Escherichia coli [7]
  MIC: 0.125 µg/mL (≈ 0.222 µM)
Escherichia coli [8]
  MIC: 4 µg/mL (≈ 7.11 µM)
Escherichia coli [9]
  MIC: 64 µg/mL (≈ 114 µM)
Escherichia coli [10]
  MIC: 64 µg/mL (≈ 114 µM)
Escherichia coli [11]
  MIC: 64 µg/mL (≈ 114 µM)
Klebsiella pneumoniae [12]
  MIC: 8 µg/mL (≈ 14.2 µM)
Klebsiella pneumoniae [13]
  MIC: 8 µg/mL (≈ 14.2 µM)
Klebsiella pneumoniae [14]
  MIC: > 128 µg/mL
Klebsiella pneumoniae [15]
  MIC: 128 µg/mL (≈ 228 µM)
Klebsiella pneumoniae [16]
  MIC: 128 µg/mL (≈ 228 µM)
Klebsiella pneumoniae [17]
  MIC: 128 µg/mL (≈ 228 µM)
Klebsiella pneumoniae [18]
  MIC: 128 µg/mL (≈ 228 µM)
Pseudomonas aeruginosa [19]
  MIC: 4 µg/mL (≈ 7.11 µM)
Pseudomonas aeruginosa [20]
  MIC: 8 µg/mL (≈ 14.2 µM)
Pseudomonas aeruginosa [21]
  MIC: 8 µg/mL (≈ 14.2 µM)
Pseudomonas aeruginosa [22]
  MIC: 8 µg/mL (≈ 14.2 µM)
Pseudomonas aeruginosa [23]
  MIC: 8 µg/mL (≈ 14.2 µM)
Pseudomonas aeruginosa [24]
  MIC: 16 µg/mL (≈ 28.5 µM)
Staphylococcus aureus [25]
  MIC: < 0.008 µg/mL
Staphylococcus aureus [26]
  MIC: 2 µg/mL (≈ 3.56 µM)
Staphylococcus aureus [27]
  MIC: < 0.008 µg/mL
Staphylococcus aureus [28]
  MIC: 0.015 µg/mL (≈ 0.0267 µM)
Staphylococcus aureus [29]
  MIC: < 0.008 µg/mL
Staphylococcus aureus [30]
  MIC: 16 µg/mL (≈ 28.5 µM)
Staphylococcus aureus [31]
  MIC: 16 µg/mL (≈ 28.5 µM)
[32]
  MIC: 16 µg/mL (≈ 28.5 µM)
[33]
  MIC: 4 µg/mL (≈ 7.11 µM)
[34]
  MIC: 2 µg/mL (≈ 3.56 µM)
[35]
  MIC: 16 µg/mL (≈ 28.5 µM)
[36]
  MIC: 8 µg/mL (≈ 14.2 µM)
Streptococcus pneumoniae
  MIC: < 0.008 µg/mL
Enterococcus faecalis [37]
  MIC: 32 µg/mL (≈ 56.9 µM)
